Consider nine compounds from ChEMBL document CHEMBL2086267, “Discovery of N6-phenyl-1H-pyrazolo[3,4-d]pyrimidine-3,6-diamine derivatives as novel CK1 inhibitors using common-feature pharmacophore model based virtual screening and hit-to-lead optimization” (Eur J Med Chem, 2012).

Experiment [1] addresses T1, Casein kinase I isoform alpha (Homo sapiens, UniProt P48729). The experiment in a line: Inhibition of CK1 using KRRRALS(p)VASLPGL as substrate after 40 mins by scintillation counter.
Target sequence in this assay (P48729 whole entry, canonical isoform): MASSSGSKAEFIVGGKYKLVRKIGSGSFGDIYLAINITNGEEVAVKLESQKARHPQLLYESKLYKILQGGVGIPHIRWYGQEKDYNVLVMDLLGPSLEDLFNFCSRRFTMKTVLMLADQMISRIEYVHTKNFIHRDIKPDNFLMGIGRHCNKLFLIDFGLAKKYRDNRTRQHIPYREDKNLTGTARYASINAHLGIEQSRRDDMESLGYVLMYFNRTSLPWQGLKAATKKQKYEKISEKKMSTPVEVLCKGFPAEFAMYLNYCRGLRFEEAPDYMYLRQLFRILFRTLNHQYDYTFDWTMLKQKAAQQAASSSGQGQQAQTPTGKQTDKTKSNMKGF
Experiment [2] addresses Epidermal growth factor receptor (Homo sapiens) (UniProt P00533). The experiment in a line: Inhibition of EGFR at 10 uM. An outline of the steps: (§1)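 Kinase inhibition was tested through a commercial kinase profiling service. Each assay was run twice and mean activity calculated.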
The target of experiment [3] is Serine/threonine-protein kinase mTOR (Homo sapiens) (UniProt P42345). The experiment in a line: Inhibition of mTOR at 10 uM. A digest of the protocol:
as §1

Experiment [4] addresses Receptor-type tyrosine-protein kinase FLT3 (Homo sapiens) (UniProt P36888). The experiment in a line: Inhibition of Flt3 at 10 uM. A digest of the protocol:
as §1

The target in experiment [5] is Platelet-derived growth factor receptor alpha (Homo sapiens) (UniProt P16234). The experiment in a line: Inhibition of PDGFRalpha at 10 uM. An outline of the steps:
as §1

The target of experiment [6] is Fibroblast growth factor receptor 2 (Homo sapiens) (UniProt P21802). The experiment in a line: Inhibition of FGFR2 at 10 uM. A digest of the protocol: as §1
The target of experiment [7] is Glycogen synthase kinase-3 alpha (Homo sapiens) (UniProt P49840). The experiment in a line: Inhibition of GSK3alpha at 10 uM. An outline of the steps:
as §1

Experiment [8] concerns the target Cyclin-dependent kinase 1 (Homo sapiens) (UniProt P06493). The experiment in a line: Inhibition of CDK1 at 10 uM. A digest of the protocol: as §1
For experiment [9], the target named is Tyrosine-protein kinase receptor UFO (Homo sapiens) (UniProt P30530). The experiment in a line: Inhibition of Axl at 10 uM. A digest of the protocol: as §1
In experiment [10] the target is ALK tyrosine kinase receptor (Homo sapiens) (UniProt Q9UM73). The experiment in a line: Inhibition of ALK at 10 uM. An outline of the steps:
as §1

Experiment [11] concerns the target Hepatocyte growth factor receptor (Homo sapiens) (UniProt P08581). The experiment in a line: Inhibition of Met at 10 uM. A digest of the protocol: as §1
In experiment [12] the target is T1, Casein kinase I isoform alpha. The experiment in a line: Inhibition of CK1 using KRRRALS(p)VASLPGL as substrate at 10 uM after 40 mins by scintillation counter. An outline of the steps:
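Radiometric CK1 assay with substrate KRRRALS(p)VASLPGL and [γ-³³P]ATP plus 10 mM Mg acetate, in 20 mM MOPS, 1 mM EDTA, 0.01% Brij-35 and 5% glycerol. Reactions were spotted onto P30 filtermat, washed three times for 5 min in 75 mM phosphoric acid and once in methanol, dried, then scintillation counted. Run twice; mean activity reported.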
Target sequence in this assay (P48729 2-337 limits assumed): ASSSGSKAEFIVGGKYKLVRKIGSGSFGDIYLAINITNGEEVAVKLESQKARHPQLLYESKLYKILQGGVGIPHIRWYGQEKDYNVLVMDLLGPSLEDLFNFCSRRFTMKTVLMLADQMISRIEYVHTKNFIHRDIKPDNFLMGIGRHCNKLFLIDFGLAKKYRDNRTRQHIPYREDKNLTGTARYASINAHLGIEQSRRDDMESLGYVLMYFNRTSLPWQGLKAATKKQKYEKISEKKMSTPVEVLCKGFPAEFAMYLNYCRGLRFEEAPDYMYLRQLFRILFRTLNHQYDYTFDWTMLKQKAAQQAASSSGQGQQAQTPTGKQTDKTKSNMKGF

Experiment [13] deals with Vascular endothelial growth factor receptor 2 (Homo sapiens) (UniProt P35968). The experiment in a line: Inhibition of KDR at 10 uM. An outline of the steps: as §1
In experiment [14] the target is Serine/threonine-protein kinase PLK1 (Homo sapiens) (UniProt P53350). The experiment in a line: Inhibition of Plk1 at 10 uM. A digest of the protocol:
as §1

Tyrosine-protein kinase receptor UFO (Homo sapiens), sequence (P30530 whole entry): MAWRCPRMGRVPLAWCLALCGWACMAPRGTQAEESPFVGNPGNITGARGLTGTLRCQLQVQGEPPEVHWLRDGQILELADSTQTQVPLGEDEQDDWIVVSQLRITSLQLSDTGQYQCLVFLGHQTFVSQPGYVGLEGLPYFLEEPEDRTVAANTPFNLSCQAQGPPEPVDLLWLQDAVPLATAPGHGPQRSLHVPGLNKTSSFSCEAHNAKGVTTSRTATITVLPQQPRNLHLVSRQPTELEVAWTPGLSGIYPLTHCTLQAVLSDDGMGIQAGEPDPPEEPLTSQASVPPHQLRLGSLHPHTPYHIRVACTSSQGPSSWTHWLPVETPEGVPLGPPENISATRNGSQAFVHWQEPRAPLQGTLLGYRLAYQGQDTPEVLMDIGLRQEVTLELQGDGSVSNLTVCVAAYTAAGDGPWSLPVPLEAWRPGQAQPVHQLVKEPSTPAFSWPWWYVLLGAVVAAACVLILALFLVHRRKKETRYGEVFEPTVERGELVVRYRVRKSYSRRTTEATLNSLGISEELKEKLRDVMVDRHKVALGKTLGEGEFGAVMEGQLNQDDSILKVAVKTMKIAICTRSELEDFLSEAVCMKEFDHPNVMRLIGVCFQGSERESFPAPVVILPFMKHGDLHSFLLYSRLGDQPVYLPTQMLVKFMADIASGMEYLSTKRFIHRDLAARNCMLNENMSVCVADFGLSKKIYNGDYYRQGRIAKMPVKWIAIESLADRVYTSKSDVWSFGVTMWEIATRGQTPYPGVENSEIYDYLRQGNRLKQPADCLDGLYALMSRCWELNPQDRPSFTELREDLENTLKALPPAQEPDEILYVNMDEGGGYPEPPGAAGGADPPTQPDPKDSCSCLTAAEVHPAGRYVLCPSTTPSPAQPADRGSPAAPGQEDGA
Fibroblast growth factor receptor 2 (Homo sapiens), sequence (P21802 22-821 limits assumed): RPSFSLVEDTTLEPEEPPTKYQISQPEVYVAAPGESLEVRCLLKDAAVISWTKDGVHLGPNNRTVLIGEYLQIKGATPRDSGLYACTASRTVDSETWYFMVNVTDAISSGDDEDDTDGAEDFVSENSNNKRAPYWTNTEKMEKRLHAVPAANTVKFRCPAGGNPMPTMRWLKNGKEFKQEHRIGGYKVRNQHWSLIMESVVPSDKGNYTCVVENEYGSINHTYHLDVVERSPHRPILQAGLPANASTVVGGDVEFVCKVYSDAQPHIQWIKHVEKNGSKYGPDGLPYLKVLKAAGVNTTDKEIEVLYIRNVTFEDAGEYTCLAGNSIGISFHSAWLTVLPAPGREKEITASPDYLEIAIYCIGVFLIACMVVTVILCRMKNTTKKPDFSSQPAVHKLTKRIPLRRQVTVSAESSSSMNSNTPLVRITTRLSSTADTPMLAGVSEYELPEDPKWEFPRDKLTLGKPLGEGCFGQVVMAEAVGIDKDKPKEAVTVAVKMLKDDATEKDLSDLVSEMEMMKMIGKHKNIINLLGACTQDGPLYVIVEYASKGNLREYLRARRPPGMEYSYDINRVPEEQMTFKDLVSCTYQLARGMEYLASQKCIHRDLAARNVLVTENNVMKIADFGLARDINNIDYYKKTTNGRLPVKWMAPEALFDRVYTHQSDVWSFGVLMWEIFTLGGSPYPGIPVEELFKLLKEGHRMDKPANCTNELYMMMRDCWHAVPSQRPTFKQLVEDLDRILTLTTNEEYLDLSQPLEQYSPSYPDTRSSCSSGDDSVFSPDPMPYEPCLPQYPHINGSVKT
ALK tyrosine kinase receptor (Homo sapiens), sequence (Q9UM73 19-1620 limits assumed): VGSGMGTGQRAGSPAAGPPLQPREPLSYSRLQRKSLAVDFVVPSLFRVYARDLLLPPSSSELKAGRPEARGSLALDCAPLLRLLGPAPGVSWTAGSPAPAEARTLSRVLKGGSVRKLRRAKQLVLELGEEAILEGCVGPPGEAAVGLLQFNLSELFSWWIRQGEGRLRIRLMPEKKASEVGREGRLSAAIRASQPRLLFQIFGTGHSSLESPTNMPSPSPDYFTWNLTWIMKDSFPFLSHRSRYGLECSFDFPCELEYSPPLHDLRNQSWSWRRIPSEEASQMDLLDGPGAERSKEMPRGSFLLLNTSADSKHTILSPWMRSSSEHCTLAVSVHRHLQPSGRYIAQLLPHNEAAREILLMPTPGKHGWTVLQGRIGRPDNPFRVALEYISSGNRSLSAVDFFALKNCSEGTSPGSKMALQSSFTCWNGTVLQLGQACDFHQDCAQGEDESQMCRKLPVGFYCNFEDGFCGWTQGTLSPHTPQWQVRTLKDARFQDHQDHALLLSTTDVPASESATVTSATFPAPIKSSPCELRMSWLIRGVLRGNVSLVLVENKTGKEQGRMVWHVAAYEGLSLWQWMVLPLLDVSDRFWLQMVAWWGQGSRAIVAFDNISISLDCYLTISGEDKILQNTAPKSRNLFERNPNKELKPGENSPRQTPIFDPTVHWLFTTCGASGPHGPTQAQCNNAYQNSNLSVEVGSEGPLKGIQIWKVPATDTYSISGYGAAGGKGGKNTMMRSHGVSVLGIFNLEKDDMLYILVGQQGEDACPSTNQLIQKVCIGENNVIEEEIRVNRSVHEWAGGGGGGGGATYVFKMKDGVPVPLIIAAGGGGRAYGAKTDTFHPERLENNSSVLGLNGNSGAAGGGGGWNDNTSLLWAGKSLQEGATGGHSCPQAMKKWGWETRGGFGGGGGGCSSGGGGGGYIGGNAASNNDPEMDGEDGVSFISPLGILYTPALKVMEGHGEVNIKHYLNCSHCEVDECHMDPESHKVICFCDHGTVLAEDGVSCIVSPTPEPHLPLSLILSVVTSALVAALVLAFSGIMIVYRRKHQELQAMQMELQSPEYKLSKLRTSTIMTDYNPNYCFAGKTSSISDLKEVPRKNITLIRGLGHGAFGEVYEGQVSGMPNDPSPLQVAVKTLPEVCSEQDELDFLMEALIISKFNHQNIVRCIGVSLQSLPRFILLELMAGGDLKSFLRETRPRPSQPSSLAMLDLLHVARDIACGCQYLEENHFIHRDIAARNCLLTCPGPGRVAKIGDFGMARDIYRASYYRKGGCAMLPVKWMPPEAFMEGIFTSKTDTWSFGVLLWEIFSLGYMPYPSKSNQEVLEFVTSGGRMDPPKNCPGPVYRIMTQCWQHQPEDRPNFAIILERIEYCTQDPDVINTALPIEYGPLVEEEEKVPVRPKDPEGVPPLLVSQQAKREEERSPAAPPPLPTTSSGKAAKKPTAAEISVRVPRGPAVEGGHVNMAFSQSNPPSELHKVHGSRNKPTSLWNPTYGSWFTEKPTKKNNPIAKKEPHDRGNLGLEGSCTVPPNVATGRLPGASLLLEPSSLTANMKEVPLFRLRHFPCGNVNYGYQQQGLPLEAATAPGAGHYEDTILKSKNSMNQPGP
Receptor-type tyrosine-protein kinase FLT3 (Homo sapiens), sequence (P36888 whole entry): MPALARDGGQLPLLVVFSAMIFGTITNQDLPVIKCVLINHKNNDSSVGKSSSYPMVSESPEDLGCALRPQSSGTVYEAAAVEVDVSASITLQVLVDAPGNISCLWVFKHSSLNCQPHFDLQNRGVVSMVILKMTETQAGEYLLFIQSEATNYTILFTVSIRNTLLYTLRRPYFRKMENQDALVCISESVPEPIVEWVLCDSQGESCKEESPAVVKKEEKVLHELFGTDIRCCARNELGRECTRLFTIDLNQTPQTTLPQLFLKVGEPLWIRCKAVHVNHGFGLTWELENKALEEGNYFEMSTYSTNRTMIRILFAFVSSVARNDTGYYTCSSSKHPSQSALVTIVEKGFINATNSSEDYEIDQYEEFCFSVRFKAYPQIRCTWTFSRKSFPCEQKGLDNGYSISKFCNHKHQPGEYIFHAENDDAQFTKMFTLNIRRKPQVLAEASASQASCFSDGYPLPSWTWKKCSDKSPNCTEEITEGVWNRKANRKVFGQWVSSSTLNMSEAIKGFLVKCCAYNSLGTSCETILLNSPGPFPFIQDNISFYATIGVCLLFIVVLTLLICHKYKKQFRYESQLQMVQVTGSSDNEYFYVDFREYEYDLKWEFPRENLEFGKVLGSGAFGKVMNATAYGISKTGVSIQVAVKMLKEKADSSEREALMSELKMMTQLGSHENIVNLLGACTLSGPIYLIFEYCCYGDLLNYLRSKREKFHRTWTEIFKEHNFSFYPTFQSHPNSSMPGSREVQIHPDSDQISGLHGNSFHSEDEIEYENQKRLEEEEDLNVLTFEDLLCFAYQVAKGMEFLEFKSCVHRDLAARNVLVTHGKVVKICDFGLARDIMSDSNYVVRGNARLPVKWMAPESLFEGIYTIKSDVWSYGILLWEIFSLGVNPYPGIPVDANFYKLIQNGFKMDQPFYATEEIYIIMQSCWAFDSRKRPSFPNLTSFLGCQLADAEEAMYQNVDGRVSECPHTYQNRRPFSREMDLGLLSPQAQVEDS

On to `C[C@@H](NC(=O)Nc1ccc(Nc2ncc3c(N)n[nH]c3n2)cc1)c1ccccc1`, for which the half-maximal inhibitory concentration (IC50) (commonly the point on the concentration scale where inhibition reaches its midpoint) in [1] is over 10000 nM.
For `CC[C@H](CO)Nc1nc(Nc2cccc(-c3ccccn3)c2)c2ncn(C(C)C)c2n1`, in [1], the IC50 is 14 nM.
In experiment [1], `COc1cc(OC)c(C=C2C(O)=Nc3ccccc32)c(OC)c1` [IC261] returned an IC50 of 1000 nM.
On to `Nc1n[nH]c2nc(Nc3ccc(NC(=O)Nc4ccc(F)c(Cl)c4)cc3)ncc12`, for which, in experiment [1], the IC50 was over 10000 nM.
Compound `C[C@@H](NC(=O)Nc1cccc(Nc2ncc3c(N)[nH]nc3n2)c1)c1ccccc1` showed an IC50 in experiment [1] of 2470 nM.
Regarding `CC(C)(C)c1cc(NC(=O)Nc2cccc(Nc3ncc4c(N)n[nH]c4n3)c2)n[nH]1`, the IC50 in experiment [1] stood at 142 nM.
Same read-out and setting: under `Nc1[nH]nc2nc(Nc3cccc(NC(=O)Nc4ccc(F)c(Cl)c4)c3)ncc12` stands 78 nM.
On to `Nc1n[nH]c2nc(Nc3cccc(NC(=O)Nc4ccc(F)c(Cl)c4)c3)ncc12`, for which the inhibition (as a rule, the share of the control response that was lost under treatment) in [2] came to 92%; in experiment [3] it was 0%; in experiment [4] it was 90%; in experiment [5] it was 82%; in experiment [6], 35%; in [7], 34%. The inhibition was determined as 42% in [8]; 46% in [9]; 26% in [10]; 99% in [11]; 100% in experiment [12]; 96% in experiment [13]. In addition, the inhibition in experiment [14] was 0%.
Compound `NCCNS(=O)(=O)c1ccc(Cl)c2ccncc12` displayed an IC50 in experiment [1] of 10000 nM.
